# OX1R antag-1: blocks the human orexin 1 receptor | O43613 | CHO/OX1R cells, Fluo-8 calcium fluorescence, orexin A | inhibition, % at 5 µM | hit rate 0.43% among 330,000 | AID 434989;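 active = inhibition above its plate's threshold, mean inhibition of all tested compounds on the plate plus 3 SD, cut at about 37% in these data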;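 note: 0% = orexin A challenge wells and 100% = SB-334867-A antagonist wells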
# OX1R antag-2: OX1R (human) antagonism; AID 485270; O43613; inhibition, % at 6.6 µM; OX1R-expressing cells, FRET antagonist read-out; hit rate 1.8% among 330,000; in the data active = inhibition mostly above about 38%, no sharp cut-off; inactive = mostly below about 40%;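 note: 0% = agonist challenge alone and 100% = reference antagonist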
# V1aR counter: counter-screen for oxytocin receptor agonists: human V1a receptor agonists. P37288. activation, % at 3 µM. hit rate 0.25% among 320,000. CHO-V1R cells, Fluo-8 calcium fluorescence, agonist mode; 0% DMSO, 100% 3 nM vasopressin;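 active = activation above the mean activation of all tested compounds plus 3 SD, per screening run, cut at about 20% in these data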;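 note: signal is peak over basal fluorescence ratio across a 100 second FLIPR read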
# Target sequence (P37288 whole entry, looked up): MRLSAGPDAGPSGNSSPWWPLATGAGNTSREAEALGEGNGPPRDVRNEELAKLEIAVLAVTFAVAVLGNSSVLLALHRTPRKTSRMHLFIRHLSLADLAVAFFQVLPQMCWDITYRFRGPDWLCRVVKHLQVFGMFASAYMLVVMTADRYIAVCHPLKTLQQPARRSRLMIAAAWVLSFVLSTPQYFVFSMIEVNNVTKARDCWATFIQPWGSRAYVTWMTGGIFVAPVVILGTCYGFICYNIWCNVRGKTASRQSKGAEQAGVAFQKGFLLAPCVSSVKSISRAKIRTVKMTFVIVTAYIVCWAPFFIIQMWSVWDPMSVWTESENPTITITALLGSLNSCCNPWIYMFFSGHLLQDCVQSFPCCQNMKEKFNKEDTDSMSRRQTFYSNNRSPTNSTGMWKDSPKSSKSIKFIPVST
# CHO parental Ca: counter-screen: ATP calcium response change in parental CHO cells | inhibition, % at 5.6 µM | hit rate 0.63% among 330,000 | parental CHO-K1, ATP-induced calcium, Fluo-8 fluorescence;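 active = inhibition above that plate's mean sample inhibition plus 3 SD, cut at about 26% in these data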;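 note: 0% = ATP-challenged DMSO wells and 100% = DMSO wells without ATP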
#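 Test system: untransfected parental CHO cell line; also added: ATP stimulus; dosing: 5.6 µM, single dose; signal: calcium-sensitive Fluo-8 fluorescence; measure: percent inhibition of ATP-evoked calcium rise, normalized to controls; benchmarks: low control ATP plus DMSO, high control DMSO only; replication: one well per compound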
# OXTR agonist: agonists of human oxytocin receptor. activation, % at 3 µM. P30559. AID 2435. CHO-OTR cells, Fluo-8 calcium fluorescence; normalized: DMSO 0%, oxytocin 100%. hit rate 0.32% among 320,000;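 active = activation above the mean of all tested compounds plus 3 SD, cutoff set per screening run, cut at about 20% in these data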;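 note: peak over basal fluorescence ratio from a 100 s FLIPR kinetic read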
# OXTR potentiate: potentiators of human oxytocin receptor. P30559. CHO-OTR cells, Fluo-8 calcium fluorescence, potentiator mode; 0% = oxytocin EC15, 100% = EC100. activation, % at 3 µM. hit rate 0.061% among 320,000. AID 2445;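 active = activation above that plate's cutoff, the mean activation of tested compounds plus 3 SD, cut at about 6.6% in these data, passing the limit was not always enough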;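 note: 100% uses oxytocin at 75 nM as the full agonist control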
#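 System: human OTR in CHO cells / Also added: sub-maximal oxytocin, roughly EC15 / Control set: EC15 oxytocin low, 75 nM oxytocin high / Schedule: 6 min compound pre-incubation at room temperature, 100 s kinetic read / Compound: single-point 3.0 µM / Replication: singlicate / Technique: Fluo-8 calcium dye fluorescence / Read-out basis: % activation of max/min ratio relative to oxytocin controls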
# OX1R HTRF confirm: OX1R (human) antagonism, HTRF confirmed; hit rate 49% among 1,800; inhibition, % at 6.6 µM; shares compounds with OX1R antag-2; OX1R-expressing cells, HTRF antagonist assay; in the data active = inhibition above about 55%;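 note: CHO cells expressing OX1R stimulated with orexin A at about EC80; 0% = agonist challenge alone and 100% = reference antagonist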
# CHO-K1 HTRF: signal in parental CHO-K1 cells, OX1R antagonist counter-screen | shares compounds with OX1R antag-2 | HTRF counterscreen | inhibition, % at 6.6 µM | hit rate 48% among 1,800 | AID 493232; in the data active = inhibition above about 17%;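 note: 0% = agonist challenge with vehicle and 100% = vehicle alone without agonist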
# An asterisk follows results filed as active; x = not tested or not shown. Hits are enriched below; roughly 2.6% of the tested compounds scored in any of these assays.
SMILES,OX1R antag-1,OX1R antag-2,V1aR counter,CHO parental Ca,OXTR agonist,OXTR potentiate,OX1R HTRF confirm,CHO-K1 HTRF
CC(=O)Nc1ccc(Sc2ncccc2C(=O)Nc2cc(Cl)cc(Cl)c2)cn1,-19,20,3,-9,4,-6,x,x
O=c1c2ccccc2nc(/C=C/c2cccc(Br)c2)n1CCCO,-13,20,2,-19,-1,-10,x,x
CCOc1ccc(NC(=O)CSc2nnc(C3CC3)n2C2CC2)cc1,5,2,-1,-3,0,0,x,x
NC(=O)CSc1ccc(-c2ccc(F)cc2)nn1,-4,8,0,-13,-1,-8,x,x
O=C(Nn1cnnc1)c1cc([N+](=O)[O-])cc([N+](=O)[O-])c1,-9,113*,6,-6,1,4,66*,84*
Cc1cc(F)ccc1NCc1cc2c(cc1[N+](=O)[O-])OCO2,-16,85*,-1,-21,-3,-14,29,21*
COc1ccccc1NC(=O)c1nn(-c2cccc(C(F)(F)F)c2)ccc1=O,12,82*,0,-6,-2,-5,66*,5
COC(=O)C1=C(C)N(Cc2ccccc2)C(=NCCc2c[nH]c3ccccc23)N[C@H]1c1ccccc1,26,12,1,-7,3,-3,x,x
Cc1cccc(CN2CCN(Cc3nc4c(s3)CCCC4)CC2CCO)n1 (stereo not given),-36,3,0,-21,0,-6,x,x
O=C(N/N=C/c1ccc(O)cc1)c1cc[n+](Cc2ccccc2)cc1,-13,90*,0,-11,0,-6,39,45*
Oc1ccc2ccccc2c1/C=N/Nc1ccccc1,0,-1,2,1,-1,3,x,x
Cc1ccccc1C(=O)N=c1c(C#N)cc2c(=O)n3cccc(C)c3nc2n1Cc1ccco1,-26,33,0,-6,-1,-4,x,x
CS(=O)(=O)Nc1ccccc1C(=O)NCc1ccccc1Cl,13,12,0,9,-1,-2,x,x
CCc1cccc(NC(=O)c2snc3c(=O)[nH]cnc23)c1,-8,35,0,-3,3,-4,x,x
O=C(NCCc1ccccc1)c1ccc2nc(-c3ccco3)c(-c3ccco3)nc2c1,-20,26,-1,-18,-2,5,x,x
COc1ccccc1C(C)Nc1ccc(S(=O)(=O)N2CCN(C)CC2)cc1[N+](=O)[O-] (stereo not given),-22,9,0,-27,-1,-8,x,x
Nc1c(Cl)ncnc1N/N=C/c1cccnc1,-11,84*,0,0,-1,-3,24,31*
O=C(CCN1C(=O)c2cccc3cccc(c23)C1=O)N1CCOCC1,-13,80*,-1,3,0,-14,45,64*
O=C(NN1C(=O)c2ccc(-c3ccc4c(c3)C(=O)N(NC(=O)c3cccnc3)C4=O)cc2C1=O)c1cccnc1,-9,92*,1,-9,0,6,39,33*
O=C1/C(=N\S(=O)(=O)c2cccs2)C([n+]2ccccc2)=C([O-])c2ccccc21,-8,94*,0,-8,0,-1,78*,119*
CCn1c2ccccc2c2cc(NC(=O)COC(=O)c3cc(OC)c(OC)cc3OC)ccc21,19,80*,-1,-17,-2,-8,89*,12
O=C(CCS(=O)(=O)c1cccc2nsnc12)NCc1ccccc1,-26,120*,0,-17,0,0,40,39*
Cc1[nH]c2ccccc2c1/C=C/c1nc2ccccc2c(=O)[nH]1,-25,87*,-1,3,1,-8,75*,12
CCN(CC(=O)Nc1sc2c(c1C#N)CCCC2)Cc1nc2ccccc2c(=O)[nH]1,24,83*,1,-14,0,-4,58*,0
